# Sampled rows, rich in hits. Any-hit rate of the full collection: about 4.9%.
# HSF1 activator – HSF-1 activators, primary screen, NIH3T3-HGL cells, MG132 stress, luminescence, single point; activation, % at 9 µM; NIH3T3-HGL HSF-1 luciferase reporter, 8 h; 100% = twice DMSO control signal; actives 1.7% (n = 300,000);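 active = mean replicate activation of at least 50% with a set share of replicates each reaching 50%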
# PHOSPHO1 block – PubChem AID 1565 | Phosphoethanolamine/phosphocholine phosphatase (Homo sapiens), Q8TCT1 | recombinant PHOSPHO1, absorbance phosphatase assay | inhibition, % at 13.3 µM | actives 1.1% (n = 290,000); in the data active = inhibition above about 60%
# CHT block – inhibitors of human choline transporter CHT; CHT-expressing cells, membrane potential dye, choline response; stronger effect = lower value; High affinity choline transporter 1 (Homo sapiens), Q9GZV3; B-score at 10 µM; actives 0.86% (n = 310,000); AID 488975, 2010;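 active = B-score over 3 SD under the library average, and starting fluorescence ratio not unusually high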;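 also: choline stimulus applied at its EC90 after an EC20 pre-addition; B-score computed on integrated fluorescence ratio after choline addition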
# Target sequence (Q9GZV3 whole entry, looked up): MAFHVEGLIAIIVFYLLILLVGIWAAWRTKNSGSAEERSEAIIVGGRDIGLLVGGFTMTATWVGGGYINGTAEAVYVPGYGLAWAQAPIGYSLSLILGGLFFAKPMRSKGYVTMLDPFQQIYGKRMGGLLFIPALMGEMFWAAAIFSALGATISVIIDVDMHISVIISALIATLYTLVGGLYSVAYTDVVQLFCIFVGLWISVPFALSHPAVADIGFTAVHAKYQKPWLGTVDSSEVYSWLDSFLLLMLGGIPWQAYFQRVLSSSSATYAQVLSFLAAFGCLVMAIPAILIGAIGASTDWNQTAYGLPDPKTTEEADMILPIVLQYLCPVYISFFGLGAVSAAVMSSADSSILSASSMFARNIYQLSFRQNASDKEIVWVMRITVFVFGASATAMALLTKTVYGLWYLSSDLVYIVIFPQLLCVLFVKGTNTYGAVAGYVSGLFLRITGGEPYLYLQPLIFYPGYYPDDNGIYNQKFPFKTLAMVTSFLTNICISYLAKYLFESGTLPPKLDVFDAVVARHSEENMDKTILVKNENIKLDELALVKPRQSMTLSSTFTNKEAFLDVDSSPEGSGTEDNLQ
# CHT PAM – CHT positive allosteric modulators, primary screen, cell-based, membrane potential dye, choline EC20; High affinity choline transporter 1 (Homo sapiens), Q9GZV3; CHT-expressing cells; stronger effect = higher value; LV-AA mutant CHT in HEK293 cells; B-score at 10 µM; actives 0.49% (n = 310,000);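 active = initial fluorescence not abnormally high and integrated response B-score, plate-corrected, over 3 SD above library mean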
# HSF1 inh – HSF1 inhibitors in luciferase reporter cells, primary screen, cell-based, NIH3T3, luminescence | NIH3T3-HGL HSE-luciferase, MG132-induced, luminescence 8 h; stronger effect = lower value | activity change, negative = inhibition, % at 7.5 µM (by protocol) | actives 0.77% (n = 300,000);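 active = more than half of replicate wells show activity change below -50%, luminescence cut by over half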;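 also: luciferase reports HSF-1 transcriptional activity via heat shock element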
# Hep lipid drop – inhibitors of hepatocyte lipid droplet formation, primary screen, imaging, high-throughput imaging, BODIPY stain. AML12 mouse hepatocytes, oleate lipid droplets. inhibition, % at 6.5 µM. actives 0.4% (n = 240,000). AID 1656, 2009;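 active = lipid droplet intensity inhibited by at least 50%, with more than 500 cells counted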
#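 Assay system: AML12 hepatocytes (mouse); Probe or stimulus: oleic acid at 100 µM to induce lipid droplet formation; Dosing: compound at 6.5 µM only; Schedule: compound with oleate, overnight; Detection: fluorescence imaging, 20x objective, two fields per well; Measure: % inhibition of lipid droplet signal.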
# Hits are given with their value; - = inactive; . = not tested or not shown.
SMILES,HSF1 activator,PHOSPHO1 block,CHT block,CHT PAM,HSF1 inh,Hep lipid drop
CCC(C)[C@H](NC(=O)C1CC(=O)N(c2ccc3c(c2)OCCO3)C1)C(=O)N1CCCCC1 (some centres not stated),-,-,-,-,-,-
COc1ccccc1-c1cc(C(F)(F)F)nc(S(=O)(=O)CCCC(=O)Nc2cccnc2Cl)n1,.,-,.,.,.,-
C/C(=N\NC(=O)COc1ccccc1)c1cccs1,-,-,-,-,-,-
Cc1nn(-c2ccccc2Cl)c(Cl)c1/C=N/Nc1cccc(C(=O)O)c1,-,-,-,-,-71.0,-
CCOC(=O)C1CC(c2ccc(Cl)cc2)=NNC1=O (configuration not stated),-,61,-,-,-,-
COc1ccc(-c2n[nH]c(=S)n2C2CCCCC2)cc1,-,100,-,-,-,.
CN(C)c1ccc(/C=C/c2nc3ccccc3c(=O)[nH]2)cc1,-,-,-,-,-,-
Cc1ncc([N+](=O)[O-])n1CC(=O)N/N=C/c1ccccc1F,-,67.7,-,-,-,-
CCN(CC)CCN(C)Cc1nc(C(c2ccccc2)c2ccccc2)no1,54.1,-,-,-,-,-
Cc1ccc(NN2C(=O)C=C(c3ccc(Cl)cc3)C2=O)cc1,59.8,-,-,-,-,-
COCc1cc(C)nc(SCC(=O)Nc2ccccc2N2CCOCC2)c1C#N,65.0,-,-,-,-,-
COc1ccc(Nc2ncnc3c2c(C)c(C)n3CCCN(C)C)cc1,-,-,-,-,-54.5,-
CC(CNC(=O)c1ccc(-c2ccccc2)cc1)CN(C)C (configuration not stated),-,-,-,-,-,.
CCN(CC(=O)Nc1ccccc1C(F)(F)F)C(=O)Cn1c(=O)cnc2ccccc21,-,.,-,-,-,.
CCSc1nc(N2CCOCC2)c2c(c1C#N)CC(C)(C)N(C)C2,-,-,-,-,-,-
O=C(O/N=C/c1ccc(Cl)cc1)C1CCCCC1,-,-,-,-,-,.
N#C/C(=N\Nc1ccc(Cl)c(Cl)c1)C(=O)C1CC1,-,-,-,-,-,-
Cc1ccccc1OCC(=O)Nc1ccc2c(c1)C(=O)N(CCC(=O)O)C2=O,-,-,-,-,-50.7,-
CC(C)N(C(=O)COC(=O)[C@H](C)NC(N)=O)c1ccccc1,-,-,-,-,-,-
O=C(COC(=O)c1ccccc1C(=O)c1ccccc1)Nc1ccc(SC(F)F)cc1,-,-,-,-,-,-
Cc1c(N(C)S(=O)(=O)c2ccc(Cl)c(C(=O)N3CCC(C(N)=O)CC3)c2)c(=O)n(-c2ccccc2)n1C,-,.,-,-,-,.
O=C(NC(CO)(CO)CO)c1coc(=O)c(Br)c1,65.2,-,-,-,-,.
CCn1cc(C(=O)NCCCN(CC(C)C)CC(C)C)c(=O)c2cc(S(=O)(=O)N3CCOCC3)ccc21,-,-,-,-,-,-
COc1ccc(NC(=O)CN(C)CC(=O)Nc2ccc(N3CCOCC3)cc2)c([N+](=O)[O-])c1,-,-,-,-,-,-
O=C(Nc1cc2c(cc1Br)OCCO2)c1cccs1,-,-,-,-,-,-
Cc1cc(C(=O)O)c(CSCc2cc(C(=O)O)oc2C)o1,-,76,-,-,-,-
COC(=O)c1ccc(CN2CCN(CCc3ccccc3)C(CCO)C2)cc1 (configuration not stated),-,-,-,-,-72,-
Cc1ccc2nc3sc(C(=O)NCc4ccco4)c(N)c3cc2c1,84.6,-,-,-,-,-
Cc1ccc(C(C(=O)NCc2ccccc2)N(Cc2ccco2)C(=O)c2snc(C(N)=O)c2N)o1 (configuration not stated),-,-,-,-,-,-
O=C1/C(=C\c2ccccc2)CCc2c1[nH]c1ccccc21,109,-,-,-,-,-

# High-throughput results: PubChem BioAssay, several laboratories
